ChEMBL document CHEMBL2407075, “Sulphonamido-quinoxalines: search for anticancer agent” (Eur J Med Chem, 2013)

Tests used:
Assay type in all cases: functional
[1] = Growth inhibition of human Hs 578T cells assessed as cell growth at 10^-7 M after 48 hrs by sulforhodamine B assay; conditions: read-out: Activity
Outline: (§1)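 Five-dose screen at NCI. Cells in RPMI 1640 with 5% FBS and 2 mM L-glutamine, seeded at 5000–40,000 cells/well and grown 24 h at 37 °C, 5% CO2 before dosing, with time-zero plates TCA-fixed. Drug diluted from DMSO stock to 0.01, 0.1, 1, 10 and 100 µM final, 48 h. Cells fixed with cold TCA (10% final), stained with 0.4% SRB and read at 515 nm. Percent growth from Tz, control and test absorbances; GI50, TGI and LC50 from dose-response curves.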

[2] = tested on: OVCAR-8; assay: Growth inhibition of human OVCAR8 cells assessed as cell growth at 10^-4 M after 48 hrs by sulforhodamine B assay; conditions: OVCAR-8, 48 h, read-out: Activity
[3] = tested on: CAKI-1; assay: Growth inhibition of human CAKI-1 cells assessed as cell growth at 10^-8 M after 48 hrs by sulforhodamine B assay; conditions: CAKI-1, 48 h, read-out: Activity
Outline: (§2)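 Five-dose NCI-60 run (0.01, 0.1, 1, 10 and 100 µM, as 10-fold dilutions from a DMSO stock made at 400× the top final level). Cells were grown in RPMI 1640 with 5% FBS and 2 mM glutamine and plated for 24 h. They were then exposed for 48 h at 37 °C and 5% CO2. TCA fixation was followed by SRB staining with A515 read-out. Percent growth was taken relative to time-zero and control plates.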

[4] = tested on: HOP-92; assay: Growth inhibition of human HOP92 cells assessed as cell growth at 10^-4 M after 48 hrs by sulforhodamine B assay; conditions: HOP-92, 48 h, read-out: Activity; outline: as §1
[5] = tested on: DU-145; assay: Growth inhibition of human DU145 cells assessed as cell growth at 10^-7 M after 48 hrs by sulforhodamine B assay; conditions: DU-145, 48 h, read-out: Activity; outline: as §2
[6] = tested on: OVCAR-5; assay: Growth inhibition of human OVCAR5 cells assessed as cell growth at 10^-8 M after 48 hrs by sulforhodamine B assay; conditions: OVCAR-5, 48 h, read-out: Activity
[7] = tested on: TK-10; assay: Growth inhibition of human TK10 cells assessed as cell growth at 10^-7 M after 48 hrs by sulforhodamine B assay; conditions: TK-10, 48 h, read-out: Activity
[8] = tested on: UO-31; assay: Growth inhibition of human UO31 cells assessed as cell growth at 10^-5 M after 48 hrs by sulforhodamine B assay; conditions: UO-31, 48 h, read-out: Activity
[9] = tested on: SF-539; assay: Growth inhibition of human SF539 cells assessed as cell growth at 10^-7 M after 48 hrs by sulforhodamine B assay; conditions: SF-539, 48 h, read-out: Activity
[10] = tested on: A549; assay: Growth inhibition of human A549/ATCC cells assessed as cell growth at 10^-5 M after 48 hrs by sulforhodamine B assay; conditions: A549, 48 h, read-out: Activity; outline: as §2
[11] = tested on: NCI-H522; assay: Growth inhibition of human NCI-H522 cells assessed as cell growth at 10^-7 M after 48 hrs by sulforhodamine B assay; conditions: NCI-H522, 48 h, read-out: Activity
[12] = Growth inhibition of human NCI-ADR-RES cells assessed as cell growth at 10^-7 M after 48 hrs by sulforhodamine B assay; conditions: read-out: Activity
[13] = tested on: COLO 205; assay: Growth inhibition of human COLO205 cells after 48 hrs by sulforhodamine B assay; conditions: COLO 205, 48 h, read-out: LC50 (the source's name)
Outline: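 Adherent cells in RPMI 1640 with 5% FBS and 2 mM L-glutamine were plated at 5000–40,000 cells/well and grown 24 h. Five concentrations (0.01–100 µM, DMSO stock) were added for 48 h at 37 °C. Cells were fixed with cold TCA (10% final) and stained with SRB, read at 515 nm. GI50 came from log concentration–growth curves against time-zero and control plates.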

[14] = tested on: NCI-H226; assay: Growth inhibition of human NCI-H226 cells assessed as cell growth at 10^-6 M after 48 hrs by sulforhodamine B assay; conditions: NCI-H226, 48 h, read-out: Activity
[15] = tested on: UACC-62; assay: Growth inhibition of human UACC62 cells assessed as cell growth at 10^-6 M after 48 hrs by sulforhodamine B assay; conditions: UACC-62, 48 h, read-out: Activity
[16] = tested on: SF-295; assay: Growth inhibition of human SF295 cells assessed as cell growth at 10^-4 M after 48 hrs by sulforhodamine B assay; conditions: SF-295, 48 h, read-out: Activity
[17] = tested on: OVCAR-5; assay: Growth inhibition of human OVCAR5 cells assessed as cell growth at 10^-5 M after 48 hrs by sulforhodamine B assay; conditions: OVCAR-5, 48 h, read-out: Activity
[18] = tested on: COLO 205; assay: Growth inhibition of human COLO205 cells assessed as cell growth at 10^-7 M after 48 hrs by sulforhodamine B assay; conditions: COLO 205, 48 h, read-out: Activity; outline: as §2
[19] = tested on: NCI-H23; assay: Growth inhibition of human NCI-H23 cells assessed as cell growth at 10^-6 M after 48 hrs by sulforhodamine B assay; conditions: NCI-H23, 48 h, read-out: Activity
[20] = Growth inhibition of human Hs 578T cells assessed as cell growth at 10^-4 M after 48 hrs by sulforhodamine B assay; conditions: read-out: Activity; outline: as §1
[21] = tested on: HCT-15; assay: Growth inhibition of human HCT15 cells assessed as cell growth at 10^-5 M after 48 hrs by sulforhodamine B assay; conditions: HCT-15, 48 h, read-out: Activity; outline: as §1
[22] = Growth inhibition of human EKVX cells assessed as cell growth at 10^-8 M after 48 hrs by sulforhodamine B assay; conditions: read-out: Activity; outline: as §1
[23] = tested on: M14; assay: Growth inhibition of human M14 cells assessed as cell growth at 10^-6 M after 48 hrs by sulforhodamine B assay; conditions: M14, 48 h, read-out: Activity
[24] = tested on: OVCAR-4; assay: Growth inhibition of human OVCAR4 cells assessed as cell growth at 10^-6 M after 48 hrs by sulforhodamine B assay; conditions: OVCAR-4, 48 h, read-out: Activity
[25] = tested on: KM12; assay: Growth inhibition of human KM12 cells assessed as cell growth at 10^-4 M after 48 hrs by sulforhodamine B assay; conditions: KM12, 48 h, read-out: Activity
[26] = tested on: HL-60(TB); assay: Growth inhibition of human HL-60(TB) cells assessed as cell growth at 10^-6 M after 48 hrs by sulforhodamine B assay; conditions: HL-60, 48 h, read-out: Activity
Outline: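 HL-60(TB) suspension cells were treated 48 h at 37 °C within the five-dose series (0.01–100 µM), fixed with 16% final TCA and SRB-stained, read at 515 nm. Percentage growth at each concentration = (Ti−Tz)/(C−Tz)×100, or (Ti−Tz)/Tz×100 when Ti<Tz, with time-zero (Tz) and untreated control (C) plates.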

[27] = tested on: PC-3; assay: Growth inhibition of human PC3 cells assessed as cell growth at 10^-5 M after 48 hrs by sulforhodamine B assay; conditions: PC-3, 48 h, read-out: Activity
[28] = tested on: HOP-62; assay: Growth inhibition of human HOP62 cells assessed as cell growth at 10^-7 M after 48 hrs by sulforhodamine B assay; conditions: HOP-62, 48 h, read-out: Activity; outline: as §1

| SMILES | growth at 0.1 µM [1] [%] | growth at 100 µM [2] [%] | growth at 0.01 µM [3] [%] | growth at 100 µM [4] [%] | growth at 0.1 µM [5] [%] | growth at 0.01 µM [6] [%] | growth at 0.1 µM [7] [%] | growth at 10 µM [8] [%] | growth at 0.1 µM [9] [%] | growth at 10 µM [10] [%] | growth at 0.1 µM [11] [%] | growth at 0.1 µM [12] [%] | CC50 [13] [µM] | growth at 1 µM [14] [%] | growth at 1 µM [15] [%] | growth at 100 µM [16] [%] | growth at 10 µM [17] [%] | growth at 0.1 µM [18] [%] | growth at 1 µM [19] [%] | growth at 100 µM [20] [%] | other results |
| --- | --- | --- | --- | --- | --- | --- | --- | --- | --- | --- | --- | --- | --- | --- | --- | --- | --- | --- | --- | --- | --- |
| O=S(=O)(Nc1ccc(Cl)cc1)c1ccc2nc(-c3ccccc3)c(-c3ccccc3)nc2c1 | 98 | 72 | 87 | 32 | 99 | 95 | 99 | 6 | 96 | 5 | 90 | 102 | > 100 | 101 | 76 | 77 | 6 | 101 | 85 | 59 | growth at 10 µM [21]: 3%; growth at 0.01 µM [22]: 97%; growth at 1 µM [23]: 94%; growth at 1 µM [24]: 76%; growth at 100 µM [25]: 71%; growth at 1 µM [26]: 89%; growth at 10 µM [27]: -12%; growth at 0.1 µM [28]: 100% |
| O=S(=O)(Nc1ccccn1)c1ccc2nc(-c3ccccc3)c(-c3ccccc3)nc2c1 | 94 | 46 | 91 | 1 | 99 | 93 | 99 | -5 | 94 | 9 | 88 | 102 | 100 | 96 | 75 | 40 | 8 | 98 | 79 | 46 | growth at 10 µM [21]: 3%; growth at 0.01 µM [22]: 100%; growth at 1 µM [23]: 98%; growth at 1 µM [24]: 82%; growth at 100 µM [25]: 53%; growth at 1 µM [26]: 74%; growth at 10 µM [27]: -12%; growth at 0.1 µM [28]: 101% |
